SR-BI HDL uptake = inhibitors of mouse SR-BI mediated HDL lipid uptake; actives 0.96% (n = 320,000); ldlA[mSR-BI] CHO cells, DiI-HDL uptake fluorescence, 3 h; Q61009; inhibition, % at 12.5 µM;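 active = mean replicate inhibition of at least 70% and a set share of replicates each scoring 70 or more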;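 also: 0% = median of neutral control wells and 100% = median of positive control wells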
dFosB act-1 = enhances mouse delta FosB homodimer DNA binding; actives 0.99% (n = 340,000); purified delta FosB, TAMRA-CDK5 oligo fluorescence polarization; percent of positive-control signal above neutral wells; activation, % at 25 µM; P13346;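 active = mean activation above about 17%, with every replicate also reaching it, limit read from the data, passing the limit was not always enough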
Target sequence (P13346 whole entry, looked up): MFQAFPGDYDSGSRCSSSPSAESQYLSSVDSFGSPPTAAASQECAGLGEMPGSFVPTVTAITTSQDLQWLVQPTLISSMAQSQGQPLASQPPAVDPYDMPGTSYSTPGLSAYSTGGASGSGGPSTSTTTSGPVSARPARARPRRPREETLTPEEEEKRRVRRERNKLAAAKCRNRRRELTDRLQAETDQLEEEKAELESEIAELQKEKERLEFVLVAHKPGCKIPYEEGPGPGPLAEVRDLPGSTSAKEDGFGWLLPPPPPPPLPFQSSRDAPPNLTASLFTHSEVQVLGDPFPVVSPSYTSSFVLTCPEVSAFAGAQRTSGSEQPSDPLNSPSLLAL
SR-BI DiI-HDL act = SR-BI HDL lipid transfer activation; CHO ldlA[mSR-BI] cells, DiI-HDL uptake fluorescence, 3 h; 100 = double the neutral-control signal; activation, % at 12.5 µM; actives 0.096% (n = 320,000);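 active = mean replicate activation of at least 60% and every replicate at or above 60%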;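 also: 0% = median plate neutral-control signal and 100% = twice that signal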
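Test system: SR-BI-overexpressing, LDLR-lacking CHO cells. Measured by: DiI fluorescence, bottom read. Medium: Ham's F12 with 0.5% BSA, HEPES 25 mM, pH 7.4. Timing: 3 h uptake period with compound, 37 °C.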
PKA-R1A act = PKA-R1A complex activation; P00514+P68181; PKA-R1A dissociation, Cy5-IP20 fluorescence polarization; scaled: DMSO 0%, 113 µM cGMP 100%; activation, % at 11.4 µM; actives 0.083% (n = 340,000);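 active = percent activation above the mean of all tested compounds plus 3 SD, cut at about 19% in these data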;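 also: higher means more PKAc released from R1A so a rise in polarization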
PKA-R2B act = activators of human PKA-R2B complex; P22694+P31323; PKA-R2B holoenzyme dissociation, Cy5-IP20 fluorescence polarization; R2B truncated from residue 108, S112A mutant; 0% DMSO only, 100% 113 µM cGMP; activation, % at 11.4 µM; actives 0.079% (n = 340,000); AID 504700;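 active = activation above a cutoff set at the mean over all compounds plus 3 SD, cut at about 18% in these data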;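 also: higher means more holoenzyme dissociation and a rise in polarization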
CDK5 p35 inh = inhibitors of human CDK5/p35 kinase | Q00535+Q15078 | Recombinant CDK5/p35, ADP-Glo luminescence, 60 min | inhibition, % at 10 µM | actives 0.01% (n = 330,000) | AID 488839;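 active = highest replicate inhibition of at least 50% and at least 75% of replicates reaching 50%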;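 also: plate controls were DMSO neutral control for no effect and GW8510 at 10 µM for full effect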
dFosB act-2 = enhances mouse delta FosB homodimer binding to DNA | shares compounds with dFosB act-1 | purified delta FosB, TAMRA-CDK5 oligo fluorescence polarization; normalised: neutral wells 0, positive control 100 | activation, % at 24.9 µM | 2,400 tested, under 10 active | AID 588690;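 active = highest replicate activation at or above 34% and every replicate reaching that threshold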;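 also: higher polarization means more probe DNA bound by delta FosB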
The depositor's hits bear a star; ? = inconclusive; · = no result given. Rows were chosen to be rich in hits. Some 2.1% of all compounds tested hit in one or more screens of this group.

SMILES	SR-BI HDL uptake	dFosB act-1	SR-BI DiI-HDL act	PKA-R1A act	PKA-R2B act	CDK5 p35 inh	dFosB act-2
N#CCCN(Cc1cccnc1)C(=S)NC(=O)c1ccccc1	3.0	3.1	-3.0	-10.9	-9.6	2.2	·
COc1ccc(OCC(=O)Nc2nc3cc4c(cc3s2)OCCO4)cc1	-4.6	47.0*	4.6	-0.1	-5.7	-0.4	0.1
O=C(Nc1nccs1)c1cn(-c2ccccc2)nc1-c1ccncc1	43.0	35.9*	-43.0	4.0	-2.7	-0.9	0.8
CCOc1ccc(NC(=O)c2ccc(-n3cccn3)nc2)cc1	-30.1	4.4	30.1	-2.3	-7.7	0.2	·
Cc1ccc2nc(-c3ccc(NC(=O)COC(=O)c4ccc([N+](=O)[O-])o4)cc3)sc2c1	4.9	-8.6	-4.8	-1.7	0.0	-0.5	·
O=C(Nc1ccc(NS(=O)(=O)c2ccccc2)cc1)c1ccc(Cl)cc1	31.8	26.4*	-31.8	-13.0	-1.0	0.8	0.6
CCOc1ccc(-c2c(C(=O)N/N=C/c3cccc(Br)c3)nnn2-c2nonc2N)cc1	49.0	54.5*	-49.0	-1.5	-1.2	-0.8	0.8
O=C1[C@@H]2Cc3c([nH]c4ccccc34)C(c3ccccc3)N2C(=O)CN1CCO (some centres not stated)	27.7	-0.6	-27.7	-5.1	3.1	-1.3	·
NC(=O)c1nsc(C(=O)N(c2cccc(O)c2)C(C(=O)NC2CCCC2)c2ccc(Cl)cc2)c1N (configuration not stated)	-12.1	71.2*	12.1	2.2	-14.8	-1.2	0.9
Cc1nc2c(sc(=S)n2Cc2ccco2)c(=O)n1CC(=O)Nc1ccccc1	-7.3	34.1*	7.3	10.3	0.4	-1.9	0.9
COc1cccc(NC(=O)c2nnn(CC(=O)Nc3cc(C)cc(C)c3)c2N)c1	11.7	3.6	-11.7	-1.5	-2.4	0.1	·
N#CNC(N)=Nc1cccc(Cl)c1	37.2	21.9*	-37.2	-7.5	-4.9	0.0	-6.6
CCOC(=O)c1ccc(S(=O)(=O)NNC(=O)COc2ccc(C)cc2)cc1	-27.1	60.6*	27.1	16.9	-11.8	-0.1	4.0
O=C(Nc1ccccc1C(=O)NCCCN1CCOCC1)c1ccc(F)cc1	-35.3	2.4	35.3	-8.1	-1.2	-4.0	·
C[C@H](NC(=O)CCC1CCC(=O)N1)c1ccccc1 (some centres not stated)	-5.3	6.7	5.3	-4.1	-10.4	-1.6	·
CCOC(=O)C1=C(C)NC(C)=C(C(=O)OCC)C1C(=O)OCC(=O)N(CC)C1CCS(=O)(=O)C1 (configuration not stated)	6.0	-8.9	-6.0	0.8	4.3	2.1	·
O=C(COC(=O)c1cc(S(=O)(=O)N2CCOCC2)c(Cl)cc1Cl)c1ccc[nH]1	18.1	-7.0	·	-0.5	-5.0	0.5	·
N=C1C(c2nc3ccccc3s2)=C(O)CN1NC(=O)c1c[nH]c2ccccc12	4.2	26.7*	-4.2	-9.7	8.2	-4.0	-2.0
COc1ccc(NS(=O)(=O)c2cc(NC(=O)c3cc(=O)c4ccccc4o3)ccc2OC)cc1	52.4	48.0*	-52.4	-13.1	6.3	-0.8	5.6
Cc1nc2ccccc2c(C)c1CC(=O)N(C)CC(=O)Nc1cccc(F)c1	4.8	-6.6	-4.8	-1.8	5.7	0.2	·
O=C(NCc1csc2ccc(Cl)cc12)Nc1cccc2ccccc12	-4.8	44.4*	4.8	-15.8	-8.2	0.0	1.5
Cc1ccsc1CNC1CCCCC1	4.2	-11.0	-4.2	0.3	-1.9	0.8	·
O=C(Nc1ccc(Oc2ccccc2)cc1)c1ccc(Cn2c(=O)[nH]c3ccsc3c2=O)cc1	39.1	62.3*	-39.1	0.0	10.9	-0.3	7.1
CCN(CC)N=Nc1ccc(S(=O)(=O)Nc2nc(C)cc(C)n2)cc1	-16.0	4.2	16.0	-6.2	11.4	-0.2	·
CCC(=O)OC1(C(C)=O)CCC2C3CCC4=CC(=O)CCC4(C)C3CCC21C (configuration not stated)	15.9	-12.7	-15.9	-2.0	-3.1	1.2	·
SMILES	SR-BI HDL uptake	dFosB act-1	SR-BI DiI-HDL act	PKA-R1A act	PKA-R2B act	CDK5 p35 inh	dFosB act-2
Cn1cc(C(=O)Nc2ccc(C#N)cc2)c2ccccc2c1=O	-319.4	-17.8	?	4.5	2.8	1.3	·
COc1ccc(CC(=O)Nc2ccc(S(=O)(=O)N3CCCC3)cc2)c(OC)c1	8.4	-5.8	-8.4	2.1	-2.2	-1.8	·
CCN(CC(=O)Nc1ccc(NC(C)=O)cc1)C(=O)CN1C(=O)C2CCCCC2C1=O (configuration not stated)	-22.0	-8.2	22.0	13.1	3.9	-0.8	·
CC(OC(=O)c1ccc2ncsc2c1)C(=O)N(C)C1CCCCC1 (configuration not stated)	10.0	-10.9	-10.0	-0.5	11.2	-1.2	·
O=C(NCc1ccco1)c1ccc2c(=O)n(-c3ccccc3)c(=S)[nH]c2c1	-6.7	35.3*	6.7	-4.7	-11.6	-1.7	5.9
COc1ccc(Cc2nc3c4c(ncn3n2)Oc2c(ccc3ccccc23)C4c2ccc(OC)c(OC)c2)cc1 (configuration not stated)	4.9	31.9*	-4.9	5.5	6.1	-0.8	4.0
NS(=O)(=O)c1ccc(CCNC(=O)CCCCCn2c(=S)[nH]c3ccc(Br)cc3c2=O)cc1	37.4	48.8*	-37.4	2.5	6.2	0.1	9.9
CCCCN(CCCNC(=O)Cn1nc(CC)n2c(cc3sc(C)cc32)c1=O)Cc1ccccc1	0.0	34.7*	0.0	3.8	9.6	0.2	1.3
NC(=O)c1ccc(-n2nc(C(F)(F)F)c3c2CCCC3)cc1	60.0	-4.4	-60.0	-2.1	-12.0	1.8	·
CCOC(=O)c1cc(-c2ccccc2C)nn1Cc1cc(C)no1	-18.4	-1.7	18.4	-2.8	2.0	2.1	·
COc1cc(Cl)cc(/C=N\NC(=O)c2ccc3c(c2)OCO3)c1O	·	·	·	-10.1	0.4	·	·
Cc1cc(C(=O)N/N=C\c2ccc(COc3ccc([N+](=O)[O-])cc3)o2)ccc1[N+](=O)[O-]	75.8*	36.0*	-75.8	-10.8	2.1	0.3	1.6
O=C(Nc1nc(-c2nc3ccccc3s2)cs1)c1ccc(S(=O)(=O)N2CCOCC2)cc1	41.7	32.5*	-41.7	-11.5	-9.8	7.7	5.1
O=C(NCc1ccccc1)Nc1cc(Cl)ccc1Cl	-1.4	39.9*	1.4	1.6	-1.2	1.0	1.8
Cc1ccc(/C=N/NC(=O)c2ccc(-n3cnnn3)cc2)cc1	13.1	3.5	-13.1	-1.7	-1.2	0.0	·
Cc1ccc(S(=O)Cc2ccc(C(=O)N3CCN(C(=O)c4ccco4)CC3)o2)cc1 (configuration not stated)	-17.7	-9.1	17.7	-5.1	-1.4	2.7	·
CN1C(=O)C2C(c3ccc(N(C)C)cc3)NN(Cc3ccccc3)C2C1=O (configuration not stated)	32.4	-7.0	-32.4	5.5	10.6	-0.1	·

Screens (PubChem BioAssay)
